Assay results: ChEMBL document CHEMBL1123993, “2(1H)-quinolinones with cardiac stimulant activity. 1. Synthesis and biological activities of (six-membered heteroaryl)-substituted derivatives” (1988)

Columns and labels:
Canis familiaris [1] = assay: Inotropic activity measured as % increase in dP/dt maximum in Anesthetized dog at the dose of 50 ug/Kg administered intravenously; format: functional, Canis lupus familiaris
Outline: (§1)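 Anesthetized dogs. LVP recorded via Millar catheter passed into the left ventricle through the carotid artery, differentiated to dP/dt max. After 0.75 h equilibration, compound given iv in 0.9% saline 0.5 h after a standard quinazoline inotrope (50 µg/kg). Cycle repeated once control levels returned, at least 0.5 h between doses. Reported as % increase in dP/dt max; relative potency normalised by dose to the standard in the same dog.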

Canis familiaris [2] = assay: Decrease in QA interval in Conscious dog (n=4) 1 hr after a dose of 1 mg / Kg was administered per orally; format: functional, Canis lupus familiaris; set-up: unit not given beside the values
Outline: (§2)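 Conscious dogs (n = 4) given test substance as a solution by oral gavage. QA interval (ms from ECG R wave to arterial pressure pulse upstroke) recorded by computer every 0.16 h, from 0.5 h predose to 4 h postdose. Each time-point value is the mean of six consecutive 8-s sets. Reported as decrease from mean predose control.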

Canis familiaris [3] = assay: Decrease in QA interval in Conscious dog(n=4) 3h after a dose of 1 mg/kg was administered per orally
Canis familiaris [4] = assay: Percentage increase in dP/dt maximum observed with 4-[4-[2-(1,1-dioxo-2-isothiazolidinyl)-ethyl]-[…] (50 ug/Kg) in dog; format: functional, Canis lupus familiaris
Outline: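 Standard quinazoline inotrope given iv at 50 µg/kg to anesthetized dogs before each test compound. Left ventricular pressure recorded by Millar catheter via the carotid artery and differentiated to dP/dt max. Response expressed as % increase in dP/dt max; individual values taken from a typical test run.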

Canis familiaris [5] = assay: Decrease in QA interval in Conscious dog(n=4) 3h after a dose of 1 ug/kg was administered per orally; format: functional, Canis lupus familiaris; settings: in the assay text read “1 mg/kg” for “1 ug/kg”; outline: as §2
Canis familiaris [6] = assay: Inotropic activity measured as % increase in dP/dt maximum in Anesthetized dog at the dose of 250 ug/Kg administered intravenously; format: functional, Canis lupus familiaris; outline: as §1
Canis familiaris [7] = assay: Decrease in QA interval in Conscious dog (n=4) 3h after a dose of 1 ug/Kg was administered per orally; format: functional, Canis lupus familiaris; settings: in the assay text read “1 mg/Kg” for “1 ug/Kg”; outline: as §2
Canis familiaris [8] = assay: Decrease in QA interval in Conscious dog (n=4) 1 hr after a dose of 1 mg/Kg was administered per orally
Canis familiaris [9] = assay: Decrease in QA interval in Conscious dog (n=4) 1 hr after a dose of 0.5 mg / Kg was administered per orally; format: functional, Canis lupus familiaris; outline: as §2
Canis familiaris [10] = assay: Inotropic activity measured as % increase in dP/dt maximum in Anesthetized dog at the dose of 12.5 ug/Kg administered intravenously; format: functional, Canis lupus familiaris; outline: as §1
Canis familiaris [11] = assay: Decrease in QA interval in Conscious dog(n=4) 3h after a dose of 1 mg/Kg was administered per orally; format: functional, Canis lupus familiaris; outline: as §2
Canis familiaris [12] = assay: Decrease in QA interval in Conscious dog(n=4) 3h after a dose of 2 mg/Kg was administered per orally; format: functional, Canis lupus familiaris; outline: as §2
Canis familiaris [13] = assay: Decrease in QA interval in Conscious dog (n=4) 1 hr after a dose of 2 mg/Kg was administered per orally; format: functional, Canis lupus familiaris; outline: as §2
Canis familiaris [14] = assay: Decrease in QA interval in Conscious dog (n=4) 1 hr after a dose of 0.25 mg/Kg was administered per orally; format: functional, Canis lupus familiaris; outline: as §2
Canis familiaris [15] = assay: Decrease in QA interval in Conscious dog (n=4) 3h after a dose of 0.25 mg/Kg was administered per orally; format: functional, Canis lupus familiaris; outline: as §2
Canis familiaris [16] = assay: Inotropic activity measured as % increase in dP/dt maximum in Anesthetized dog at the dose of 25 ug/Kg administered intravenously; format: functional, Canis lupus familiaris; outline: as §1

Compound | dP/dt (Canis familiaris [1]) | Relative potency (Canis familiaris [4]) | also measured
Oc1ccc2cc(-c3cncnc3)ccc2n1 | 44% | 1.1 | Decrease (Canis familiaris [2]): 3; Decrease (Canis familiaris [3]): 1
CSc1cc(-c2ccc(C)nc2C)cc2ccc(O)nc12 | 20 | 0.5 | –
Cc1ccncc1-c1ccc2nc(O)ccc2c1 | 21% | 1.3 | –
Oc1ccc2ccc(-c3cccnc3)cc2n1 | 6% | 0.2 | –
COc1ccc(-c2ccc3nc(O)ccc3c2)cn1 | 11% | 0.3 | –
CCc1cc(-c2ccc(C)nc2C)cc2ccc(O)nc12 | 35% | 1 | –
Cc1ccc(-c2cc(C(C)C)c3nc(O)ccc3c2)c(C)n1 | 16% | 0.4 | –
Oc1ccc2cc(-c3ncccn3)ccc2n1 | 28% | 0.7 | Decrease (Canis familiaris [5]): 4; Decrease (Canis familiaris [2]): 4
Cc1ccc(-c2cc(Br)c3nc(O)ccc3c2)c(C)n1 | 41% | 0.7 | –
Cc1ccc(-c2ccc3c(c2)CCC(=O)N3)c(C)n1 | 32% | 0.8 | –
COc1cc(-c2ccc(C)nc2C)cc2ccc(O)nc12 | 11% | 0.4 | –
Cc1cc2nc(O)ccc2cc1-c1cccnc1 | – | 0.2 | dP/dt (Canis familiaris [6]): 51%
O=[N+]([O-])c1cc2cc(-c3cccnc3)ccc2nc1O | 39% | 0.6 | –
O=C1CCc2cc(-c3cccnc3)ccc2N1 | 41% | 1.1 | Decrease (Canis familiaris [7]): 7; Decrease (Canis familiaris [8]): 10
Cc1cc(-c2cccnc2)cc2ccc(O)nc12 | – | 9 | Decrease (Canis familiaris [5]): 20; Decrease (Canis familiaris [9]): 16; dP/dt (Canis familiaris [10]): 112%
Cc1ccc(-c2cc(C)c3nc(O)ccc3c2)c(C)n1 | – | 4.3 | Decrease (Canis familiaris [2]): 21; dP/dt (Canis familiaris [10]): 43%; Decrease (Canis familiaris [3]): 19
Oc1ccc2c(-c3cccnc3)cccc2n1 | 44% | 0.9 | Decrease (Canis familiaris [5]): 4; Decrease (Canis familiaris [2]): 9

Compound | dP/dt (Canis familiaris [1]) | Relative potency (Canis familiaris [4]) | also measured
Cc1cc(O)nc2ccc(-c3cccnc3)cc12 | 39% | 0.7 | –
Nc1cc2cc(-c3cccnc3)ccc2nc1O | 63% | 0.9 | –
Cc1ccc(-c2ccc3nc(O)ccc3c2)cn1 | 46% | 1.3 | –
Oc1ccc2cc(-c3ccncn3)ccc2n1 | 38% | 1.2 | Decrease (Canis familiaris [5]): 2; Decrease (Canis familiaris [2]): 6
Cc1ccc(-c2ccc3nc(O)ccc3c2)c(C)n1 | 37% | 1.4 | Decrease (Canis familiaris [5]): 5; Decrease (Canis familiaris [2]): 6
Nc1ccc(-c2ccc3nc(O)ccc3c2)cn1 | 30% | 0.8 | –
Cc1ncccc1-c1ccc2nc(O)ccc2c1 | 74% | 1.7 | –
Oc1ccc2cc(-c3ccncc3)ccc2n1 | 51% | 0.9 | Decrease (Canis familiaris [2]): 13; Decrease (Canis familiaris [11]): 8
Oc1ccc2cc(-c3cccnn3)ccc2n1 | 32% | 0.7 | Decrease (Canis familiaris [5]): 5; Decrease (Canis familiaris [2]): 8
Cc1ccc(-c2cc(O)c3nc(O)ccc3c2)c(C)n1 | 19% | <0.1 | –
Oc1ccc2cc(-c3ccnnc3)ccc2n1 | 43% | 1.3 | –
N#Cc1cc2cc(-c3cccnc3)ccc2nc1O | 46% | 0.9 | –
Oc1ccc2cc(-c3ccccn3)ccc2n1 | – | 0.3 | Decrease (Canis familiaris [12]): 1; Decrease (Canis familiaris [13]): 2; dP/dt (Canis familiaris [6]): 62%
Oc1ccc2cc(-c3cccnc3)ccc2n1 | 54% | 1.3 | Decrease (Canis familiaris [2]): 14; Decrease (Canis familiaris [11]): 7
CSc1ccc(C(=O)c2[nH]c(=O)[nH]c2C)cc1 [ENOXIMONE] | – | 0.013 | dP/dt (Canis familiaris [6]): 32%
Cc1[nH]c(=O)c(C#N)cc1-c1ccncc1 [MILRINONE] | – | 1.6 | Decrease (Canis familiaris [14]): 13; Decrease (Canis familiaris [15]): 7; dP/dt (Canis familiaris [16]): 46%
